Several values for one entry are separate records, joined by “and”; a condition that tells them apart may be missing. Equal entries are not always repeated. Activity calls are given as the source filed them.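 Rule for the calls: active = fitted dose curve reaching 40% activation within the tested dose range; inconclusive = no clear call, values can overlap the other calls; inactive = the rest, or activity opposite the expected rise.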
Key:
[1] = tested on: U2OS HRE-luciferase reporter, luminescence, HIF activation; assay: HRE-luciferase reporter activators in U2OS cells, dose response, cell-based, luminescence, U2OS HRE-luc, dry powder, set 6 (AID 493195)
Summary of the method: (§1)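 System: U2OS cells with stable HRE-driven luciferase / Amount: 6,000 cells/well / Doses: 8 concentrations, 3-fold steps, 7.5 mM stock / Incubation: 24 h cell rest, then 24 h compound exposure, 37 °C, 21% O2 / Signal: Steady-Glo luciferase luminescence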

[2] = as above; details: U2OS HRE-luciferase reporter, luminescence, HIF activation; at 38 µM (top of the series)
Summary of the method: as §1

Row | Compound | AC40 [1] | activation [2]
1 | C[C@@H](Nc1nc(-c2ccccn2)nnc1-c1ccccc1)C1CCCCC1 | 4.3 µM | 
2 | CN(C)c1nc(-c2ccccn2)nnc1-c1ccccc1 | 10.5 µM | 
3 | c1ccc(-c2nnc(-c3ccccn3)nc2Nc2nc3ccccc3s2)cc1 | 5.02 µM | 
4 | Clc1cccc(CNc2nc(-c3ccccn3)nnc2-c2ccccc2)c1 | 1.87 µM | 
5 | O=C(Nc1cn2ccccc2n1)c1cc(-c2ccccc2)on1 |  | 0.943% (inactive)
6 | O=C(NCC1CC1)c1cc(-c2ccccc2)on1 |  | 19.6% (inactive)
7 | Oc1ccc(CNC2Cc3ccccc3C2)c2cccnc12 | 32.6 µM | 
8 | O=C(NCCCn1ccnc1)c1cc(-c2ccccc2)on1 | 26.5 µM | 
9 | c1ccc(-c2nnc(Nc3nc(-c4ccccn4)nnc3-c3ccccc3)s2)cc1 | 4.75 µM | 
10 | CN1CCN(C(=O)c2cc(-c3ccccc3)on2)CC1 |  | -0.469% (inactive)
11 | c1ccc(-c2nnc(-c3ccccn3)nc2NCC2CC2)cc1 | 7.2 µM | 
12 | c1ccc(-c2nnc(-c3ccccn3)nc2NCCCN2CCOCC2)cc1 | 10.7 µM | 
13 | N#CC1(c2ccccc2)CCN(Cc2ccc(O)c3ncccc23)CC1 |  | 7.8% (inactive)
14 | Cc1ccc(CNC(=O)c2cc(-c3ccccc3)on2)cc1 |  | -0.243% (inactive)
15 | O=C(Nc1ncc2ccccc2n1)c1cc(-c2ccccc2)on1 |  | 0.873% (inactive)
16 | O=C(Nc1nnc(-c2ccccc2)s1)c1cc(-c2ccccc2)on1 |  | -0.274% (inactive)
17 | O=C(NCC1CCCCC1)c1cc(-c2ccccc2)on1 |  | 1.39% (inactive)
18 | c1ccc(CNc2nc(-c3ccccn3)nnc2-c2ccccc2)cc1 | 5.43 µM | 
19 | OCCCNc1nc(-c2ccccn2)nnc1-c1ccccc1 | 16.7 µM | 
20 | O=C(NCCN1CCCCC1)c1cc(-c2ccccc2)on1 |  | 0.598% (inactive)
21 | CCCCNC(=O)c1cc(-c2ccccc2)on1 | 28.5 µM | 
22 | OCC1CCN(c2nc(-c3ccccn3)nnc2-c2ccccc2)CC1 | 18.8 µM | 

Row | Compound | AC40 [1] | activation [2]
23 | COc1cccc(CNc2nc(-c3ccccn3)nnc2-c2ccccc2)c1 | 2.43 µM | 
24 | c1ccc(-c2ccc(CNc3nc(-c4ccccn4)nnc3-c3ccccc3)cc2)cc1 | 0.917 µM | 
25 | O=C(c1cc(-c2ccccc2)on1)N1CCC(N2CCOCC2)CC1 |  | -0.46% (inactive)
26 | Oc1ccc(CN2CCC3CCCCC3C2)c2cccnc12 (stereo unspecified) | 21.3 µM | 
27 | COc1ccc(CNc2nc(-c3ccccn3)nnc2-c2ccccc2)cc1 | 2.51 µM | 
28 | c1ccc(-c2nnc(-c3ccccn3)nc2N2CCC(C3CCCCC3)C2)cc1 (stereo unspecified) | 1.78 µM | 
29 | Oc1ccc(CN2CCc3ccccc3C2)c2cccnc12 | 5.32 µM | 5.7% (inactive)
30 | O=C(NCc1ccccc1)c1cc(-c2ccccc2)on1 |  | 1.19% (inactive)
31 | c1ccc(-c2nnc(-c3ccccn3)nc2N2CCC(N3CCOCC3)CC2)cc1 | 8.15 µM | 
32 | c1ccc(-c2nnc(-c3ccccn3)nc2N2CCC(c3ccccc3)C2)cc1 (stereo unspecified) | 1.54 µM | 
33 | O=C(c1cc(-c2ccccc2)on1)N1CCC(CO)CC1 |  | 0.347% (inactive)
34 | Cc1ccc(CNc2nc(-c3ccccn3)nnc2-c2ccccc2)cc1 | 2.72 µM | 
35 | Oc1ccc(CN2CCC(Cc3ccccc3)CC2)c2cccnc12 | 26.5 µM | 
36 | CC(C)(C)CCNC(=O)c1cc(-c2ccccc2)on1 |  | 9.01% (inactive)
37 | CC(Nc1nc(-c2ccccn2)nnc1-c1ccccc1)c1ccccc1 (stereo unspecified) | 2.53 µM | 
38 | O=C(NCCCCO)c1cc(-c2ccccc2)on1 | 24.2 µM | 
39 | c1ccc(-c2nnc(-c3ccccn3)nc2N2CCN(c3ccncc3)CC2)cc1 | 7.78 µM | 
40 | O=C(Nc1ncc(-c2ccccc2)o1)c1cc(-c2ccccc2)on1 |  | -0.076% (inactive)
41 | O=C(NC1CCc2ccccc2C1)c1cc(-c2ccccc2)on1 (stereo unspecified) |  | 1.01% (inactive)
42 | Cc1cccc(CNc2nc(-c3ccccn3)nnc2-c2ccccc2)c1 | 3.83 µM | 
43 | O=C(Nc1nc2ccccc2s1)c1cc(-c2ccccc2)on1 |  | 0.068% (inactive)
44 | Cc1ccc(Nc2nc(-c3ccccn3)nnc2-c2ccccc2)cn1 | 9.36 µM | 

Row | Compound | AC40 [1] | activation [2]
45 | O=C(c1cc(-c2ccccc2)on1)N1CCC(N2CCCC2)CC1 |  | -0.666% (inactive)
46 | Cn1c(NC(=O)c2cc(-c3ccccc3)on2)nc2ccccc21 |  | -0.522% (inactive)
47 | CC1CN(Cc2ccc(O)c3ncccc23)CC(C)O1 (stereo unspecified) |  | 2.48% (inactive)
48 | O=C(NCCN1CCOCC1)c1cc(-c2ccccc2)on1 |  | 20.9% (inactive)
49 | c1ccc(-c2nnc(-c3ccccn3)nc2NCC2CCCCC2)cc1 | 4.15 µM | 
50 | Cc1cccc(CNC(=O)c2cc(-c3ccccc3)on2)c1 |  | -0.241% (inactive)
51 | Cc1ccc(CNc2nc(-c3ccccn3)nnc2-c2ccccc2)cc1C | 1.48 µM | 
52 | c1ccc(-c2nnc(-c3ccccn3)nc2NCc2cccnc2)cc1 | 20.7 µM | 
53 | O=C(NC1Cc2ccccc2C1)c1cc(-c2ccccc2)on1 |  | 0.84% (inactive)
54 | CC(C)(C)OC(=O)N1CCN(Cc2ccc(O)c3ncccc23)CC1 |  | 9.74% (inactive)
55 | Cc1cccc(NC(=O)c2cc(-c3ccccc3)on2)n1 |  | -0.083% (inactive)
56 | c1ccc(CCNc2nc(-c3ccccn3)nnc2-c2ccccc2)cc1 | 2.14 µM | 
57 | Oc1ccc(CNC2CCc3ccccc32)c2cccnc12 (stereo unspecified) |  | 15.9% (inactive)
58 | C=CCNc1nc(-c2ccccn2)nnc1-c1ccccc1 | 6.56 µM | 
59 | Cc1ccc(NC(=O)c2cc(-c3ccccc3)on2)cn1 |  | -0.191% (inactive)
60 | O=C(NCCCO)c1cc(-c2ccccc2)on1 |  | 16.3% (inactive)
61 | c1ccc(-c2nnc(-c3ccccn3)nc2Nc2cnc3ccccc3n2)cc1 | 7.11 µM | 
62 | O=C(c1cc(-c2ccccc2)on1)N1CCc2cccnc21 |  | -0.142% (inactive)
63 | c1ccc(-c2nnc(-c3ccccn3)nc2NCCN2CCOCC2)cc1 | 11.6 µM | 
64 | c1ccc(-c2csc(Nc3nc(-c4ccccn4)nnc3-c3ccccc3)n2)cc1 | 24.6 µM | 
65 | OCC1CCN(Cc2ccc(O)c3ncccc23)CC1 |  | 44.4% (inactive)
66 | O=C(Nc1ccc2ccccc2n1)c1cc(-c2ccccc2)on1 |  | -0.178% (inactive)

Row | Compound | AC40 [1] | activation [2]
67 | Cn1c(-c2ccccc2)cnc1NC(=O)c1cc(-c2ccccc2)on1 |  | -0.441% (inactive)
68 | C[C@H](Nc1nc(-c2ccccn2)nnc1-c1ccccc1)C1CCCCC1 | 2.23 µM | 
69 | CN(C)CCNC(=O)c1cc(-c2ccccc2)on1 |  | 0.398% (inactive)
70 | CC(C)(C)CCNc1nc(-c2ccccn2)nnc1-c1ccccc1 | 3.35 µM and 1.68 µM | 
71 | c1ccc(-c2nnc(-c3ccccn3)nc2NCc2ccccn2)cc1 | 18.5 µM | 
72 | Cc1ccccc1CNc1nc(-c2ccccn2)nnc1-c1ccccc1 | 4.31 µM | 
73 | O=C(c1cc(-c2ccccc2)on1)N1CCN(c2ccncc2)CC1 |  | -0.05% (inactive)
74 | CC(C)(C)c1ccc(CNc2nc(-c3ccccn3)nnc2-c2ccccc2)cc1 | 1.13 µM | 
75 | c1ccc(-c2cccc(CNc3nc(-c4ccccn4)nnc3-c3ccccc3)c2)cc1 | 1.27 µM | 
76 | Cc1cccc(Nc2nc(-c3ccccn3)nnc2-c2ccccc2)n1 | 11.2 µM | 
77 | Cc1ccccc1CNC(=O)c1cc(-c2ccccc2)on1 |  | -0.171% (inactive)
78 | c1ccc(-c2nnc(-c3ccccn3)nc2NCC2CCOCC2)cc1 | 18.3 µM | 
79 | COc1ccccc1N1CCN(Cc2ccc(O)c3ncccc23)CC1 | 33 µM | 
80 | CN1CCN(c2nc(-c3ccccn3)nnc2-c2ccccc2)CC1 | 15.8 µM | 
81 | c1ccc(-c2cnc(Nc3nc(-c4ccccn4)nnc3-c3ccccc3)s2)cc1 | 31.4 µM | 
82 | c1ccc(-c2nnc(-c3ccccn3)nc2NCCc2ccccn2)cc1 | 10.1 µM | 
83 | O=C(Nc1nc(-c2ccccc2)cs1)c1cc(-c2ccccc2)on1 |  | -0.156% (inactive)
84 | O=C(Nc1cnc2ccccc2c1)c1cc(-c2ccccc2)on1 |  | 0.224% (inactive)
85 | Cn1c(-c2ccccc2)cnc1Nc1nc(-c2ccccn2)nnc1-c1ccccc1 |  | -1.62% (inactive)

Source: PubChem BioAssay AID493195 (Broad Institute, 2011)
